Compound activity: PubChem, several laboratories
NTR1 agonist – agonists of human NTR1, primary screen, imaging, U2OS cells, beta-arrestin-GFP, high content. 330,000 tested, 0.17% active. activation, % at 20 µM. NTR1-U2OS beta-arrestin-GFP spot imaging, agonist mode. AID 493036, 2011;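 active = activation at or above 40% of the spot to cytoplasm intensity ratio, with at least 20 cells analyzed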
Target sequence (P30989 whole entry, looked up): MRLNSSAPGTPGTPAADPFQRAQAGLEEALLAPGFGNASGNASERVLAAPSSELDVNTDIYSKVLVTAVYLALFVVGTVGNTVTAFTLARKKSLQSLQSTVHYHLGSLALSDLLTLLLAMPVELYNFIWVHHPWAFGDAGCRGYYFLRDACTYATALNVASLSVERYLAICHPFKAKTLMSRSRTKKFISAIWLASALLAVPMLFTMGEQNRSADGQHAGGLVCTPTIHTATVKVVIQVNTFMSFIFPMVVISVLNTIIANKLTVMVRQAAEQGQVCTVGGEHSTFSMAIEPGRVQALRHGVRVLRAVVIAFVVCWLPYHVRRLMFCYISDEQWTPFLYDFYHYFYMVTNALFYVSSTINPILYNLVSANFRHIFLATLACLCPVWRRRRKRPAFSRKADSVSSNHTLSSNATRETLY
NR1D1 modulator – modulators of Rev-erb alpha DNA binding, primary screen, biochemical, FITC-DNA, fluorescence polarization, uHTS; Nuclear receptor subfamily 1 group D member 1 (Homo sapiens), P20393; Rev-erbα–FITC-DNA binding, 90 min; activity, % at 10 µM; 370,000 tested, 0.79% active;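 active = activity above about 14%, limit read from the data; passing the limit was not always enough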
MC4R antagonist – MC4R antagonists of cAMP signaling, primary screen, cell-based, TR-FRET, antagonist arm of biased-ligand search; Melanocortin receptor 4 (Homo sapiens), P32245; MC4R-expressing cells, MTII-stimulated cAMP, LANCE TR-FRET; inhibition, % at 6.5 µM; 360,000 tested, 0.48% active;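 active = inhibition above its plate's cutoff, the mean of tested wells on that plate plus 3 SD, cut at about 29% in these data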
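Assay system: U2OS cells stably expressing human melanocortin 4 receptor (MC4R) / Dosing: 6.5 µM / Timing: compound 30 min, challenge 1 h, detection 1 h / Measured by: Eu-cAMP/anti-cAMP TR-FRET, emission 671 nm / Replicates: singlicate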
MC4R ag barr – MC4R agonists recruiting beta-arrestin, primary screen, cell-based, luminescence, agonist arm of biased-ligand search; activation, % at 8.9 µM; 360,000 tested, 0.98% active; U2OS MC4R beta-arrestin complementation; percent of melanotan II response, DMSO zero;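 active = activation above a per-plate cutoff, the mean activation of sample wells on that plate plus 3 SD, cut at about 8% in these data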
PG9 binder – binders of HIV-1 gp120 antibody PG9, primary screen, biochemical, TR-FRET. HIV-1 gp120 / PG9 antibody interaction. TR-FRET gp120-PG9 antibody binding. inhibition, % at 6.7 µM. 360,000 tested, 0.43% active; in the data active = inhibition above about 8.5%
MC4R barr conf – MC4R beta-arrestin agonists, retest, confirmation, cell-based, luminescence, U2OS. shares compounds with MC4R ag barr. U2OS MC4R beta-arrestin recruitment; scaled DMSO 0%, Melanotan II 100%. activation, % at 8.9 µM. 2,400 tested, 31% active;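 active = mean activation across replicates above the hit cutoff set in the earlier primary screen, cut at about 8% in these data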
MOR DOR agonist – agonists of MOR-DOR heterodimerization, counter-screen for MC4R biased agonist project, cell-based, luminescence; shares compounds with MC4R ag barr; U2OS PathHunter beta-arrestin, beta-gal luminescence; percent of deltorphin B response, DMSO zero; activation, % at 9.2 µM; 2,400 tested, 5.8% active; AID 602194, 2012;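 active = mean activation across replicates exceeds the hit threshold derived in the earlier primary screen, cut at about 18% in these data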
Large screens that a line does not name were inactive (follow-up assays come after a bar, where shown). Only some compounds are listed: those with a hit (about 2.5% of all), similar ones and a draw of the others.

COc1cccc(N2CCN(C(=O)CCCCCn3c(=S)[nH]c4cc5c(cc4c3=O)OCO5)CC2)c1	MC4R ag barr 35 | MC4R barr conf 14 | MOR DOR agonist 21
CCCCCCCCCCCCOC(=O)CS(=O)(=O)O	none (no result: NTR1 agonist, MC4R antagonist, MC4R ag barr, PG9 binder)
O=C(N=Nc1c(O)n(Cc2ccccc2)c2ccccc12)c1ccc(O)cc1	none
CO/N=C1\CN(c2nc3c(cc2F)c(=O)c(C(=O)O)cn3C2CC2)CC1CN (stereo unspecified)	none (no result: NTR1 agonist, MC4R antagonist, MC4R ag barr, PG9 binder)
COc1cc(-c2nc(-c3ccccc3)c(-c3ccc(F)cc3)[nH]2)cc2c1OCO2	MC4R ag barr 12 | MC4R barr conf inactive | MOR DOR agonist inactive
O=C1OC(c2ccccc2)(c2cc(Br)ccc2O)c2ccccc21 (stereo unspecified)	MC4R ag barr 21 (no result: NTR1 agonist) | MC4R barr conf 20 | MOR DOR agonist inactive
O=c1[nH]c2cc(C(F)(F)F)ccc2n1-c1cc(C(F)(F)F)ccc1O	MC4R ag barr 10 | MC4R barr conf inactive | MOR DOR agonist inactive
COC(=O)[C@]12CCCCC=C1N(Cc1ccc(OC)cc1)C(=O)[C@@H]2CC(=O)NCCCCc1ccccc1	none (no result: NTR1 agonist, MC4R antagonist, MC4R ag barr, PG9 binder)
C#CCCC(=O)O[C@H]1CCC[C@@]2(C(=O)N(Cc3ccccc3)c3ccccc32)[C@H]1NC(=O)CCc1ccccc1	none (no result: NTR1 agonist, MC4R antagonist, MC4R ag barr, PG9 binder)
O=S(=O)(N(Cc1ccccc1)[C@@H](CO)Cc1ccccc1)N(Cc1ccccc1)[C@@H](CO)Cc1ccccc1	MC4R ag barr 13 | MC4R barr conf inactive | MOR DOR agonist inactive
O=C1c2ccccc2C(=O)c2c(Nc3ccc(CCO)cc3)ccc(O)c21	MC4R ag barr 19 | MC4R barr conf inactive | MOR DOR agonist inactive
CC(C)(O)c1ccccc1CC[C@@H](SC1(CC(=O)O)CC1)c1cccc(/C=C/c2ccc3ccc(Cl)cc3n2)c1	none (no result: NTR1 agonist, MC4R antagonist, MC4R ag barr, PG9 binder)
Cc1nn(C)c(C(=O)Nc2ccc(Br)cc2F)c1Br	MC4R ag barr 13 (no result: PG9 binder) | MC4R barr conf inactive | MOR DOR agonist inactive
Cc1ccc(NC(=O)c2ncn(CCCN3CCN(Cc4cccc5ccccc45)CC3)n2)cc1C	MC4R ag barr 16 (no result: NTR1 agonist) | MC4R barr conf 26 | MOR DOR agonist inactive
Cc1ccc(C2=Nc3ccccc3N=C(c3ccco3)C2)c(O)c1	MC4R ag barr 17 | MC4R barr conf inactive | MOR DOR agonist inactive
FC(F)(F)c1nc(-c2ccncc2)ncc1-c1nnnn1-c1ccccc1	none (no result: NR1D1 modulator)
CCCCOc1ccc(C(=O)N/C(=C\c2ccc(OC)cc2)C(=O)OCc2ccco2)cc1	none
O=C(NC(=S)Nc1ccc2c(c1)OCO2)c1ccccc1	none
Cc1n[nH]c(C)c1S(=O)(=O)NCCc1cccc(F)c1	none (no result: NTR1 agonist, MC4R antagonist, MC4R ag barr, PG9 binder)
COC(=O)c1cc2c(c3c4cc(F)ccc4n(S(=O)(=O)c4ccc(C)cc4)c13)C(=O)N(Cc1ccc(N(C)C)cc1)C2	none (no result: NTR1 agonist, MC4R antagonist, MC4R ag barr)
O=C(NC1CCCCC1)C(c1cccnc1)N(C(=O)CCl)c1ccc(F)cc1 (stereo unspecified)	none (no result: NTR1 agonist)
COc1ccc(/C=N\NS(=O)(=O)c2ccc(Cl)cc2)cc1COc1ccccc1[N+](=O)[O-]	MC4R ag barr 17.9 | MC4R barr conf 10.2 | MOR DOR agonist inactive
CCc1ccc(C(O)c2ncc(-c3cccc(C(F)(F)F)c3)[nH]2)cc1 (stereo unspecified)	MC4R ag barr 13 (no result: NTR1 agonist) | MC4R barr conf 10 | MOR DOR agonist inactive
O=C(Nc1ccc(Cl)c(Cl)c1)c1ccc(Cl)c(Cl)c1	MC4R ag barr 14 | MC4R barr conf inactive | MOR DOR agonist inactive
COc1ccc(-c2[nH]c(-c3ccc4c(c3)OCO4)nc2-c2ccccc2)cc1	none
CC1(C)CC(=O)N(CC(=O)N2CCN(c3cccc(C(F)(F)F)c3)CC2)c2ccccc2S1(=O)=O	none (no result: NTR1 agonist, MC4R antagonist, MC4R ag barr, PG9 binder)
CCCCCN=C(N)N/N=C/c1c[nH]c2ccc(OC)cc12	MC4R ag barr 10 | MC4R barr conf 14 | MOR DOR agonist 31
COc1ccc(NC(=S)N/N=C/c2cccn2Cc2ccc(F)cc2Cl)cc1	none
